Results as given in ChEMBL document CHEMBL4610030, “Identification of human lactate dehydrogenase A inhibitors with anti-osteosarcoma activity through cell-based phenotypic screening” (Bioorg Med Chem Lett, 2020).
Active and inactive are the calls of the source. No cut-off for these calls is given here.

Tests used:
[1] = target: T1, L-lactate dehydrogenase A chain (Homo sapiens, UniProt P00338); assay: Inhibition of human LDHA at 5 uM using NADH and pyruvate by microplate reader based assay relative to control
Outline: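 Recombinant-free description: hLDHA was incubated with pyruvate and NADH plus compound at 5 µM. NADH consumption was followed as the decrease in absorbance at 340 nm on a microplate reader and expressed as inhibitory rate.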

[2] = target: T1, L-lactate dehydrogenase A chain; assay: Inhibition of human LDHA using NADH and pyruvate by microplate reader based assay
Outline: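 hLDHA activity was measured with pyruvate and NADH across full dose-response to give EC50. The read-out was the decline in absorbance at 340 nm on a microplate reader.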

[3] = target: T1, L-lactate dehydrogenase A chain; assay: Binding affinity at human LDHA assessed as dissociation constant by isothermal titration calorimetry
Outline: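 Compounds were titrated into hLDHA by isothermal titration calorimetry to obtain Kd.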

MG-63 [4] = assay: Antiproliferative activity against human MG63 cells assessed as reduction in cell viability at 5 uM incubated by IncuCyte zoom live cell analysis; format: functional, cell-based; settings: TDE = time-dependent effect
Outline: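 MG-63 cells were exposed to 5 µM and imaged over time by IncuCyte Zoom live-cell analysis to follow growth.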

MG-63 [5] = assay: Antiproliferative activity against human MG63 cells assessed as reduction in cell viability incubated for 24 to 72 hrs by IncuCyte zoom live cell analysis; format: functional, cell-based
HOS = assay: Antiproliferative activity against human HOS cells assessed as reduction in cell viability incubated for 24 to 72 hrs by IncuCyte zoom live cell analysis; format: functional, cell-based
SAOS-2 = assay: Antiproliferative activity against human Saos2 cells assessed as reduction in cell viability incubated for 24 to 72 hrs by IncuCyte zoom live cell analysis; format: functional, cell-based
U2OS = assay: Antiproliferative activity against human U2OS cells assessed as reduction in cell viability incubated for 24 to 72 hrs by IncuCyte zoom live cell analysis; format: functional, cell-based
MG-63 [6] = assay: Induction of apoptosis in human MG63 cells assessed as viable cells at 5 uM measured after 12 hrs by annexin V-propidium iodide staining-based flow cytometry (reference value: 98.11 %); format: functional; settings: MG-63, 12 h, read-out: Activity
Outline: (§1)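 MG-63 cells were treated at 5 µM for 12, 18 or 24 h, or at 2, 5 or 10 µM for 24 h. Cells were then stained with annexin V-FITC/PI and analysed by flow cytometry for apoptotic populations.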

MG-63 [7] = assay: Induction of apoptosis in human MG63 cells assessed as early apoptotic cells at 5 uM measured after 12 hrs by annexin V-propidium iodide staining-based flow cytometry (reference value: 0.14 %); format: functional; outline: as §1
MG-63 [8] = assay: Induction of apoptosis in human MG63 cells assessed as late apoptotic cells at 5 uM measured after 12 hrs by annexin V-propidium iodide staining-based flow cytometry (reference value: 0.91 %); format: functional; outline: as §1
MG-63 [9] = assay: Induction of apoptosis in human MG63 cells assessed as necrotic cells at 5 uM measured after 12 hrs by annexin V-propidium iodide staining-based flow cytometry (reference value: 0.84 %); format: functional; outline: as §1
MG-63 [10] = assay: Induction of apoptosis in human MG63 cells assessed as viable cells at 5 uM measured after 18 hrs by annexin V-propidium iodide staining-based flow cytometry (reference value: 98.11 %); format: functional; settings: MG-63, 18 h, read-out: Activity; outline: as §1
MG-63 [11] = assay: Induction of apoptosis in human MG63 cells assessed as early apoptotic cells at 5 uM measured after 18 hrs by annexin V-propidium iodide staining-based flow cytometry (reference value: 0.14 %); format: functional; outline: as §1
MG-63 [12] = assay: Induction of apoptosis in human MG63 cells assessed as late apoptotic cells at 5 uM measured after 18 hrs by annexin V-propidium iodide staining-based flow cytometry (reference value: 0.91 %); format: functional; outline: as §1
MG-63 [13] = assay: Induction of apoptosis in human MG63 cells assessed as necrotic cells at 5 uM measured after 18 hrs by annexin V-propidium iodide staining-based flow cytometry (reference value: 0.84 %); format: functional; outline: as §1
MG-63 [14] = assay: Induction of apoptosis in human MG63 cells assessed as viable cells at 5 uM measured after 24 hrs by annexin V-propidium iodide staining-based flow cytometry (reference value: 96.30 to 98.11 %); format: functional; settings: MG-63, 24 h, read-out: Activity; outline: as §1
MG-63 [15] = assay: Induction of apoptosis in human MG63 cells assessed as early apoptotic cells at 5 uM measured after 24 hrs by annexin V-propidium iodide staining-based flow cytometry (reference value: 0.14 to 0.16 %); format: functional; outline: as §1
MG-63 [16] = assay: Induction of apoptosis in human MG63 cells assessed as late apoptotic cells at 5 uM measured after 24 hrs by annexin V-propidium iodide staining-based flow cytometry (reference value: 0.91 to 1.44 %); format: functional; outline: as §1
MG-63 [17] = assay: Induction of apoptosis in human MG63 cells assessed as necrotic cells at 5 uM measured after 24 hrs by annexin V-propidium iodide staining-based flow cytometry (reference value: 0.84 to 2.10 %); format: functional; outline: as §1
MG-63 [18] = assay: Induction of apoptosis in human MG63 cells assessed as viable cells at 2 uM measured after 24 hrs by annexin V-propidium iodide staining-based flow cytometry (reference value: 96.30 %); format: functional; settings: MG-63, 24 h, read-out: Activity; outline: as §1
MG-63 [19] = assay: Induction of apoptosis in human MG63 cells assessed as early apoptotic cells at 2 uM measured after 24 hrs by annexin V-propidium iodide staining-based flow cytometry (reference value: 0.16 %); format: functional; outline: as §1
MG-63 [20] = assay: Induction of apoptosis in human MG63 cells assessed as late apoptotic cells at 2 uM measured after 24 hrs by annexin V-propidium iodide staining-based flow cytometry (reference value: 1.44 %); format: functional; outline: as §1
MG-63 [21] = assay: Induction of apoptosis in human MG63 cells assessed as necrotic cells at 2 uM measured after 24 hrs by annexin V-propidium iodide staining-based flow cytometry (reference value: 2.10 %); format: functional; outline: as §1
MG-63 [22] = assay: Induction of apoptosis in human MG63 cells assessed as viable cells at 10 uM measured after 24 hrs by annexin V-propidium iodide staining-based flow cytometry (reference value: 96.30 %); format: functional; settings: MG-63, 24 h, read-out: Activity; outline: as §1
MG-63 [23] = assay: Induction of apoptosis in human MG63 cells assessed as early apoptotic cells at 10 uM measured after 24 hrs by annexin V-propidium iodide staining-based flow cytometry (reference value: 0.16 %); format: functional; outline: as §1
MG-63 [24] = assay: Induction of apoptosis in human MG63 cells assessed as late apoptotic cells at 10 uM measured after 24 hrs by annexin V-propidium iodide staining-based flow cytometry (reference value: 1.44 %); format: functional; outline: as §1
MG-63 [25] = assay: Induction of apoptosis in human MG63 cells assessed as necrotic cells at 10 uM measured after 24 hrs by annexin V-propidium iodide staining-based flow cytometry (reference value: 2.10 %); format: functional; outline: as §1
MG-63 [26] = assay: Induction of apoptosis in human MG63 cells measured after 24 hrs by annexin V-propidium iodide staining-based flow cytometry; format: functional, cell-based; outline: as §1
[27] = target: T1, L-lactate dehydrogenase A chain; assay: Inhibition of LDHA in human MG63 cells assessed as reduction in lactate formation at 2 to 10 uM incubated for 4 hrs; format: cell-based; settings: MG-63
Outline: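 MG-63 cells were treated at 2, 5 and 10 µM for 4 h. Lactate was then measured in the culture medium and compared with untreated control, with P < 0.05.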

[28] = target: T1, L-lactate dehydrogenase A chain; assay: Inhibition of LDHA in human MG63 cells assessed as reduction in extracellular acidification rate at 2 to 10 uM incubated for 4 hrs by seahorse XFe96 analyser based assay; format: cell-based; settings: MG-63
[29] = target: T1, L-lactate dehydrogenase A chain; assay: Inhibition of LDHA in human MG63 cells assessed as reduction in proton production rate at 2 to 10 uM incubated for 4 hrs by seahorse XFe96 analyser based assay; format: cell-based; settings: MG-63
[30] = target: T1, L-lactate dehydrogenase A chain; assay: Inhibition of LDHA in human MG63 cells assessed as increase in oxygen consumption rate incubated for 4 hrs by seahorse XFe96 analyser based assay; format: cell-based; settings: MG-63

Cc1c(C(=O)Nc2ccccc2)[n+]([O-])cn1-c1ccc2[nH]c(CC(C)C)nc2c1
inhibition [1]: 91.2%
EC50 [2]: 0.67 µM
Kd [3]: 2.41 µM
Activity (MG-63 [4]): Tde
IC50 (MG-63 [5]): 2.93 µM
IC50 (HOS): 4.6 µM
IC50 (SAOS-2): 5.1 µM
IC50 (U2OS): 3.7 µM
viability at 5 µM (MG-63 [6]): 92.3%
Activity (MG-63 [7]): 0.34%
Activity (MG-63 [8]): 5.08%
Activity (MG-63 [9]): 2.3%
viability at 5 µM (MG-63 [10]): 83.8%
Activity (MG-63 [11]): 1.32%
Activity (MG-63 [12]): 10.37%
Activity (MG-63 [13]): 4.56%
viability at 5 µM (MG-63 [14]): 66.6 to 78.3%
Activity (MG-63 [15]): 1.1 - 3.47%
Activity (MG-63 [16]): 12.28 - 19.86%
Activity (MG-63 [17]): 8.3 - 10.1%
viability at 2 µM (MG-63 [18]): 94.8%
Activity (MG-63 [19]): 0.4%
Activity (MG-63 [20]): 3.21%
Activity (MG-63 [21]): 1.54%
viability at 10 µM (MG-63 [22]): 66.2%
Activity (MG-63 [23]): 3.55%
Activity (MG-63 [24]): 20.03%
Activity (MG-63 [25]): 10.19%
Activity (MG-63 [26]): Dose-dependent effect
inhibition [27]: Active
inhibition [28]: Active
inhibition [29]: Active
inhibition [30]: Dose-dependent effect

COc1ccc(-n2c[n+]([O-])c(C(=O)Nc3ccccc3)c2C)cc1N1CCCCS1(=O)=O
inhibition [1]: > 50%
EC50 [2]: 3.03 µM
Kd [3]: 6.41 µM
IC50 (MG-63 [5]): 6.47 µM
IC50 (HOS): 10.2 µM
IC50 (SAOS-2): 7.5 µM
IC50 (U2OS): 14.9 µM

Cc1c(C(=O)Nc2ccccc2)[n+]([O-])cn1-c1ccc2occc(=O)c2c1
inhibition [1]: > 50%
EC50 [2]: 3.26 µM
Kd [3]: 9.85 µM
IC50 (MG-63 [5]): 6.1 µM
IC50 (HOS): 12.5 µM
IC50 (SAOS-2): 13.6 µM
IC50 (U2OS): 9.5 µM
